Vif imaging: blocks HIV Vif function; HEK293T cells, Vif self-association by quenched fluorescence, imaging, 24 h; inhibition, % at 7.49 µM; hit rate 0.35% among 340,000; AID 602346; in the data active = inhibition above about 50%, passing the limit was not always enough; inconclusive = no clear call, values can overlap the other calls; inactive = below about 31%
Wnt bcat act: activates Wnt/beta-catenin signaling in a reporter cell assay; hit rate 1.2% among 300,000; AID 743398; activation, % at 9.35 µM; activator, plate reader; in the data active = activation above about 30%, passing the limit was not always enough; inconclusive = no clear call, values can overlap the other calls;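 note: 0% = neutral control wells and 100% = positive control wells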
XiGFP reactiv: reactivates the inactive X chromosome in mouse fibroblasts | hit rate 0.055% among 360,000 | XiGFP mouse fibroblasts, % GFP-positive cells imaging, 3 d; cells co-treated with 5-aza-dC sensitizer; scaled so ellipticine positive control = 100% | activation, % at 7.58 µM;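 active = mean normalized replicate activation at least 10% and every replicate at or above 10%; inconclusive = only one of the two criteria met; inactive = mean below 10% and not all replicates reach 10%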;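 note: 0% = median of on-plate neutral control wells and 100% = ellipticine 6 µM median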
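Assay system: SV40-immortalized XiGFP fibroblast cells, line 68-5-11; buffer or medium: DMEM plus 5-aza-dC sensitizer; compound: one concentration, pinned; timing: compounds 3 days, fix/stain 15 min at room temperature; benchmarks: positive control ellipticine, 6 µM final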
esBAF inh: blocks esBAF chromatin remodeling in mouse ES cells | Bmi1-luciferase knock-in reporter, 24 h; 100% = twice the neutral-well signal | reporter increase, % at 12.5 µM | hit rate 2% among 350,000 | AID 602393; in the data active = activation above about 40%; inconclusive = no clear call, values can overlap the other calls;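 note: 0% = median of the plate's neutral control wells and 100% = double that signal; a rise in the Bmi1 reporter signal indicates esBAF inhibition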
MITF act: increases MITF-driven TRPM1 promoter luciferase signal | activation, % at 12.5 µM | hit rate 0.75% among 300,000 | AID 588334 | SK-MEL-5 TRPM1-promoter luciferase, 24 h; % of positive control, neutral wells = 0;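 active = mean activation of at least 80% with every replicate also reaching 80%; inconclusive = mean reaches 80% but some replicate falls short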;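 note: 0% = neutral control wells and 100% = parthenolide positive control wells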
Active calls of the source: *; ! = not active in a repeat. In the library only some 2.6% were active in any assay of this set; here they are far more common.

Results for COc1ccc(-c2ccc([C@H]3[C@@H](C#N)N(C(=O)c4cccc(F)c4)[C@@H]3CO)cc2)cc1 ?
XiGFP reactiv: 0; esBAF inh: 51*

Results for C[C@@H]1CN([C@@H](C)CO)C(=O)c2cc(C3=CCCC3)cnc2O[C@@H]1CN(C)C(=O)Nc1ccc(C(F)(F)F)cc1 ?
XiGFP reactiv: 0; esBAF inh: 10

What do the screens show for `C[C@H]1CN([C@@H](C)CO)C(=O)c2c(c3ccccc3n2C)-c2ccccc2CO[C@H]1CN(C)C(=O)Nc1ccc2c(c1)OCO2`?
XiGFP reactiv: 0; esBAF inh: 60*

What do the screens show for `Cc1cccc(-n2ncc3c(NC(C)C)ncnc32)c1`?
Vif imaging: -8; Wnt bcat act: 19; XiGFP reactiv: 0; esBAF inh: 7; MITF act: 60

What do the screens show for `CC(C)CC(=O)N/C(N)=N/c1nc2ccccc2o1`?
Vif imaging: 15; Wnt bcat act: 53*; XiGFP reactiv: 0; esBAF inh: 75*; MITF act: 86*

What do the screens show for `CCOCCCNC(=O)c1cccc(OC2CCN(S(C)(=O)=O)CC2)c1`?
Vif imaging: -1; Wnt bcat act: 13; XiGFP reactiv: 0; esBAF inh: 67*

What do the screens show for `C[C@H]1CN([C@@H](C)CO)C(=O)Cc2cc(NS(=O)(=O)c3ccc(F)cc3)ccc2O[C@@H]1CN(C)C(=O)Nc1ccc(F)cc1`?
XiGFP reactiv: 0; esBAF inh: -3

Results for Cc1ccc(C(=O)NCCc2c[nH]c3ccccc23)c(C)c1 ?
Vif imaging: 11; Wnt bcat act: 24; XiGFP reactiv: 0; esBAF inh: 71*; MITF act: 76

Results for O=C(CC1CC2CCC1C2)Nc1nc(-c2ccccn2)cs1 (stereo not drawn) ?
Vif imaging: -4; Wnt bcat act: 6; XiGFP reactiv: 0; MITF act: 7

Results for C[C@@H]1CCCCO[C@H](CN(C)C(=O)CCCN(C)C)[C@@H](C)CN([C@H](C)CO)C(=O)c2cc(NS(=O)(=O)c3ccc(F)cc3)ccc2O1 ?
XiGFP reactiv: 0; esBAF inh: -4

How did Cc1noc(C)c1-c1csc(N2CCC(C(N)=O)CC2)n1 do in these assays?
Vif imaging: -2; Wnt bcat act: 22; XiGFP reactiv: 0; esBAF inh: 74*; MITF act: 48

What do the screens show for `CC(C)C(=O)Nc1ccc(NC(=O)c2ccc3c(c2)OCO3)cc1`?
Vif imaging: 4; Wnt bcat act: -2; XiGFP reactiv: 0; esBAF inh: -9; MITF act: 7

What do the screens show for `C[C@@H]1CN([C@@H](C)CO)C(=O)c2cc(-c3ccccc3)cnc2O[C@H]1CN(C)C(=O)c1ccccc1F`?
XiGFP reactiv: -1; esBAF inh: 0

How did Cc1cc2ncc(Cl)nc2cc1C do in these assays?
Vif imaging: 3; MITF act: 25

What do the screens show for `COc1cccc(-c2nc(-c3ccc4c(c3)NC(=O)CO4)cs2)c1`?
Vif imaging: 7; Wnt bcat act: 12; XiGFP reactiv: 0; MITF act: 105*

How did O=C(Nc1ccc2c(c1)OCO2)c1cccc(Cl)c1 do in these assays?
Vif imaging: 0; Wnt bcat act: -1; esBAF inh: 64*; MITF act: 104*

Results for Cc1noc(C)c1NC(=O)N(C)C[C@H]1OCCCC[C@@H](C)Oc2ccc(NS(=O)(=O)c3ccc(F)cc3)cc2C(=O)N([C@H](C)CO)C[C@@H]1C ?
XiGFP reactiv: 0; esBAF inh: -1

How did C[C@@H]1CN([C@@H](C)CO)C(=O)c2cc(NC(=O)c3ccncc3)ccc2O[C@@H](C)CCCCO[C@H]1CN(C)S(=O)(=O)c1cccs1 do in these assays?
XiGFP reactiv: 0; esBAF inh: -6

How did COc1ccc2cc(-c3cc(C(=O)OCC(=O)NC4CCS(=O)(=O)C4)c4ccccc4n3)ccc2c1 (stereo not drawn) do in these assays?
Vif imaging: 52*; XiGFP reactiv: 0; MITF act: 10

Results for COc1ccc(NC(=O)Nc2ccc3c(c2)[C@@H]2C[C@@H](CC(=O)N(C)C)O[C@H](CO)[C@@H]2O3)cc1 ?
XiGFP reactiv: 0; esBAF inh: -2

What do the screens show for `CO[C@H]1CN(C)C(=O)c2cc(NC(=O)NC3CCCC3)ccc2OC[C@@H](C)N(CC2CC2)C[C@@H]1C`?
XiGFP reactiv: 0

How did Cc1ccc(CN2CN(S(=O)(=O)c3cccs3)c3nc4ccccc4nc32)cc1 do in these assays?
Vif imaging: 14; esBAF inh: 70*; MITF act: 66

Results for C[C@H]1CN([C@@H](C)CO)C(=O)Cc2cc(NC(=O)C3CCCCC3)ccc2O[C@@H]1CN(C)Cc1ccc(Oc2ccccc2)cc1 ?
XiGFP reactiv: 0; esBAF inh: 2

Results for O=C(Nc1ccc(OC(=O)c2ccco2)cc1)c1ccco1 ?
Vif imaging: 11; Wnt bcat act: 9; esBAF inh: -8

What do the screens show for `O=[N+]([O-])c1ccccc1CSc1nnc2ccccn12`?
Vif imaging: 6; Wnt bcat act: 5; XiGFP reactiv: 0; esBAF inh: 63*; MITF act: 34

Results for Cc1ccc(-n2ncc3c(=O)n(CC#N)cnc32)cc1C ?
Vif imaging: -3; Wnt bcat act: 3; esBAF inh: 16; MITF act: 3

Results for CNC(=O)c1c(Br)cnn1-c1ccc(C)cc1 ?
Vif imaging: -10; Wnt bcat act: 18; XiGFP reactiv: 0; esBAF inh: 84*; MITF act: 44

Results for COc1ccc(NC(=O)C2C(=O)N(CCO)C3(C)CC2c2ccccc2O3)cc1 (stereo not drawn) ?
Vif imaging: 7; Wnt bcat act: 5; esBAF inh: 26*!; MITF act: 2

Results for CC(=O)N1C[C@H]2[C@@H](c3ccccc31)[C@H](CO)N2C(=O)c1ccc(F)cc1 ?
XiGFP reactiv: 1; esBAF inh: -1

How did Clc1ccc(-c2cnc3ccccc3n2)cc1 do in these assays?
Vif imaging: 2; XiGFP reactiv: 0; MITF act: 45

Results for CCCNC(=O)N[C@@H]1CC[C@@H](CC(=O)NC2CCC2)O[C@@H]1CO ?
XiGFP reactiv: 0; esBAF inh: 0

What do the screens show for `CCCNC(=O)N1C[C@@H]2[C@H](c3ccccc31)[C@@H](CO)N2C(=O)Nc1ccc(F)cc1`?
XiGFP reactiv: 0; esBAF inh: 4

How did Cc1onc(-c2ccccc2Cl)c1C(=O)N1CCN(C)CC1 do in these assays?
Vif imaging: 51*; Wnt bcat act: -1; XiGFP reactiv: 0; esBAF inh: -11; MITF act: -9

What do the screens show for `O=C(O)CCCCn1c(SCc2cc(=O)n3cc(Cl)ccc3n2)nc2ccsc2c1=O`?
Vif imaging: -6; Wnt bcat act: -1; XiGFP reactiv: 0; MITF act: -1

How did CC1CCCCC1NC(=O)COc1ccccc1C#N (stereo not drawn) do in these assays?
Vif imaging: -9; Wnt bcat act: 8; XiGFP reactiv: 0; esBAF inh: 53*; MITF act: 6

Screening results deposited in PubChem by Broad Institute.
